≈ marks a conversion by molar mass, not a printed value. Calls of active or inactive are those of the source. No cut-off for these calls is given here.

Data set [1] relates to Venezuelan equine encephalitis virus. Put plainly: Antiviral activity against Venezuelan equine encephalitis virus TrD infected in Vero 76 cells assessed as reduction in viral titer at 5 uM by crystal violet staining based microplaque assay relative to untreated control. It counts as functional, organism-based.
Data set [2] is described as follows: Aqueous solubility in PBS buffer. It counts as physicochemical. The method, boiled down: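 Solubility measured in 1× PBS at pH 7.4.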
Data set [3] concerns Venezuelan equine encephalitis virus. Put plainly: Antiviral activity against Venezuelan equine encephalitis virus TrD infected in Vero 76 cells assessed as reduction in virus-induced cytopathic effect after 2 days by Celltiter-Glo reagent based assay. In kind it is functional, organism-based. Conditions: Vero 76, 48 h. (Cytopathic effects are the visible damage that an infection or toxin causes in cultured cells.)

For data set [4] the test system is unchanged. Nature of the data set: Antiviral activity against Venezuelan equine encephalitis virus TC83 infected in Vero 76 cells assessed as reduction in virus-induced cytopathic effect after 2 days by Celltiter-Glo reagent based assay. It counts as functional, organism-based. Conditions: TC83, Vero 76, 48 h.
Data set [5] shares this test system. Put plainly: Antiviral activity against Venezuelan equine encephalitis virus V3526 infected in Vero 76 cells assessed as reduction in virus-induced cytopathic effect after 2 days by Celltiter-Glo reagent based assay. Conditions: V3526, Vero 76, 48 h. In kind it is functional, organism-based.
For data set [6] the test system is unchanged. Nature of the data set: Antiviral activity against Venezuelan equine encephalitis virus TC83 infected in Vero 76 cells assessed as reduction in viral titer at 1 uM by crystal violet staining based microplaque assay relative to untreated control. It counts as functional.
Data set [7] is described as follows: Cytotoxicity against african green monkey Vero 76 cells after 3 days by Celltiter-Glo reagent based assay. In kind it is cell-based. Conditions: chlorocebus sabaeus, vero 76, 72 h. Summed up:
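Vero 76 cells were seeded overnight at 12 000/well and given an 8-point 2-fold compound series (20 mM DMSO stock) in EMEM/10% FBS with no virus. Viability was read by CellTiter-Glo after 3 days relative to untreated cells. Run in duplicate; CC50 from a four-parameter logistic or sigmoidal fit.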
(Cellular ATP, detected with luciferase, serves as a proxy for viable cell number.)

For data set [8], the system named is Venezuelan equine encephalitis virus. Put plainly: Antiviral activity against Venezuelan equine encephalitis virus TrD infected in Vero 76 cells assessed as reduction in viral titer at 1 uM by crystal violet staining based microplaque assay relative to untreated control. In kind it is functional.
For data set [9] the test system is unchanged. Nature of the data set: Antiviral activity against Venezuelan equine encephalitis virus TrD infected in Vero 76 cells assessed as reduction in viral titer at 0.5 uM by crystal violet staining based microplaque assay relative to untreated control. It counts as functional, organism-based.
For data set [10] the test system is unchanged. Put plainly: Antiviral activity against Venezuelan equine encephalitis virus TC83 infected in Vero 76 cells assessed as reduction in viral titer by crystal violet staining based microplaque assay relative to untreated control. It counts as functional, organism-based. Conditions: TC83, Vero 76.
Data set [11] is described as follows: Selectivity index, ratio of CC50 for african green monkey Vero 76 cells to EC50 for Venezuelan equine encephalitis virus TC83. In kind it is toxicity, cell-based. Conditions: read-out: Ratio CC50/EC50.
In data set [12] the target is CYP2D6 (Homo sapiens, UniProt P10635). Nature of the data set: Inhibition of human CYP2D6 at 10 uM. It counts as ADME.
CYP2D6, sequence (P10635 whole entry): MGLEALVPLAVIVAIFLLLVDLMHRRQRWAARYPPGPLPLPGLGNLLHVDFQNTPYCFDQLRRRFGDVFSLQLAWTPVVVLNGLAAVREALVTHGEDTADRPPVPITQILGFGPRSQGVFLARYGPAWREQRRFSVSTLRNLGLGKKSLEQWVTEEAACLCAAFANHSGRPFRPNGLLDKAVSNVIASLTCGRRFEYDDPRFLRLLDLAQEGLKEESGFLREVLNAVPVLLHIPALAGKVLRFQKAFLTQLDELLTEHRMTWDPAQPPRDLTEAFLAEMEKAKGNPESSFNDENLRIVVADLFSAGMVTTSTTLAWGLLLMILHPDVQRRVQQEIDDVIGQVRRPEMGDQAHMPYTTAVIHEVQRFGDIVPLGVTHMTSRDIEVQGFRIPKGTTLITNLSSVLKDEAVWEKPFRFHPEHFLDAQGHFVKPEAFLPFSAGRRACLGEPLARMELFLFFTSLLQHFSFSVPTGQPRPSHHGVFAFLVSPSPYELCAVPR
Data set [13] in a line: Permeability at pH 7.4 by PAMPA assay. In kind it is ADME. (In PAMPA a lipid-coated filter parts donor from acceptor wells.)
Data set [14] has as its target Cytochrome P450 2C19 (Homo sapiens, UniProt P33261). Nature of the data set: Inhibition of human CYP2C19 at 10 uM. It counts as ADME. Conditions: 10 µM.

Cytochrome P450 2C19, sequence (P33261 whole entry): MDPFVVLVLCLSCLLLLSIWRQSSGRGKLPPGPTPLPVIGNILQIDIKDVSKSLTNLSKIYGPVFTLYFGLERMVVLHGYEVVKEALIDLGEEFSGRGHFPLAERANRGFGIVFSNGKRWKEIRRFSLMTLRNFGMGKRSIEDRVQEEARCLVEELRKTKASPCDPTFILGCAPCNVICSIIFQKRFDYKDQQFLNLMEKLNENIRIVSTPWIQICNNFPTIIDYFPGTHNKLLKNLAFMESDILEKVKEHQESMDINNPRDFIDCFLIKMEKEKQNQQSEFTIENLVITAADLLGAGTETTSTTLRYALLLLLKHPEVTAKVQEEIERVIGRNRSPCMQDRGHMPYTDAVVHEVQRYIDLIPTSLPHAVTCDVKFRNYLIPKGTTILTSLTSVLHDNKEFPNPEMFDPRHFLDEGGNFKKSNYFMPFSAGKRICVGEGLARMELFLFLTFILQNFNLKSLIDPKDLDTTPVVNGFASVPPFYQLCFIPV

`CCN1CCN(Cc2nc3ccc([N+](=O)[O-])cc3c(=O)n2-c2ccccc2F)CC1`: in data set [1], the inhibition entry was “Active”. This compound had a solubility in [2] greater than 122 µg/mL. The results for the EC50 in [3], in data set [4] and in data set [5] were 600 nM, 800 nM and 300 nM, respectively. Further, in [6], the “fold change (FC)” value is reported as 3. The same compound came in with a CC50 in data set [7] greater than 50000 nM.

Regarding `COc1ccc(NC(=O)c2cc([N+](=O)[O-])ccc2/N=C2\CN(C)CCN2C)cc1`, the inhibition entry in [8], in data set [1] and in data set [9] was “Active” in each case. For the same compound, the EC50 in [10] stood at 170 nM; in [3] it was 50 nM; in data set [4], 40 nM; in data set [5], 20 nM. For the same compound, the solubility in data set [2] worked out at 105.6 µg/mL (≈ 266 µM). The selectivity ratio in data set [11] is greater than 1250. Besides, in [6], the “fold change (FC)” value worked out at 16000000. The compound also displayed a cytotoxic concentration (CC50) in data set [7] greater than 50000 nM.

Compound `C=C[C@H]1C[N@@]2CC[C@H]1C[C@@H]2[C@@H](O)c1ccnc2ccc(OC)cc12` [QUINIDINE] registered an inhibition at 10 µM in [12] of 88%.

`Cn1c(=O)c2[nH]cnc2n(C)c1=O.O` [THEOPHYLLINE] displayed a permeability in data set [13] of 0.32 ×10⁻⁶ cm/s.

Take `Cc1c(OCC(F)(F)F)ccnc1C[S+]([O-])c1nc2ccccc2[nH]1` (stereo not given) [LANSOPRAZOLE]: in data set [14], the “inhibition (INH)” value was 86%.

Take `CN1CCN(Cc2nc3ccc([N+](=O)[O-])cc3c(=O)n2-c2ccccc2F)CC1`: in data set [4], the EC50 was 800 nM. Besides, the selectivity ratio in data set [11] is greater than 62.5. In data set [7], the CC50 was greater than 50000 nM.

Take `COc1cccc(NC(=O)c2cc([N+](=O)[O-])ccc2/N=C2\CN(C)CCN2C)c1`: the EC50 in data set [4] came out at 8100 nM. Further, the selectivity ratio in [11] is greater than 6.2. The CC50 in data set [7] was greater than 50000 nM.

As to `CCN1CCN(Cc2nc3ccc([N+](=O)[O-])cc3c(=O)n2-c2ccc(F)cc2)CC1`, in data set [4], the EC50 came to 800 nM. In [11], the selectivity ratio was greater than 62.5. Moreover, the CC50 in data set [7] is greater than 50000 nM.

One may read the inhibition as the percentage by which the read-out fell short of the control. A word on the solubility: it is the dissolved amount per volume that the medium holds. In general, EC50 refers to the concentration giving half of the maximal effect. For orientation: CC50 means the concentration at which the toxic effect on the cells reaches its halfway point.

The values are drawn from ChEMBL document CHEMBL3352189 (J Med Chem, 2014).
